# Screening results: PubChem BioAssay, Broad Institute
# Only some compounds are listed: those with a hit (about 2.9% of all), similar ones and a draw of the others.
# Cneo AK release = causes C. neoformans cell lysis; 360,000 tested, 0.2% active; AID 651654; lysis activity, % at 15 µM; adenylate kinase release luminescence, 4 h; normalised: neutral wells 0, clomiphene wells 100;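 active = mean lysis activity across replicates of at least 80%, whatever share of replicates individually reach that level; inactive = mean lysis activity below 80%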
#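 Assay system: C. neoformans cells. Amount: yeast cell density of 5 × 10^6 cells/mL. Technique: AK luminescence. Buffer or medium: YPD. Times: static 4 h at 37 °C with compound, 1 h detection. Dosing: single-point compound dose. Read-out: lysis from increased AK signal.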
# PAX8 inh HTS = lowers PAX8-driven luciferase in RMG-I cells | AID 652154 | RMG-I TPO-luciferase reporter, SteadyGlo, 24 h | 360,000 tested, 1.2% active | inhibition, % at 12.6 µM;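 active = mean replicate inhibition at least 60% with every replicate also reaching 60%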;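 also: luciferase light reporting Pax8 driven TPO promoter activity; plate controls were median of neutral control wells for no effect and mitoxantrone controls for full effect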
# dFosB act = enhances mouse delta FosB homodimer DNA binding. P13346. purified delta FosB, TAMRA-CDK5 oligo fluorescence polarization; percent of positive-control signal above neutral wells. activation, % at 25 µM. 340,000 tested, 0.99% active. AID 493131;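 active = mean activation above about 17%, with every replicate also reaching it, limit read from the data, passing the limit was not always enough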
# Target sequence (P13346 whole entry, looked up): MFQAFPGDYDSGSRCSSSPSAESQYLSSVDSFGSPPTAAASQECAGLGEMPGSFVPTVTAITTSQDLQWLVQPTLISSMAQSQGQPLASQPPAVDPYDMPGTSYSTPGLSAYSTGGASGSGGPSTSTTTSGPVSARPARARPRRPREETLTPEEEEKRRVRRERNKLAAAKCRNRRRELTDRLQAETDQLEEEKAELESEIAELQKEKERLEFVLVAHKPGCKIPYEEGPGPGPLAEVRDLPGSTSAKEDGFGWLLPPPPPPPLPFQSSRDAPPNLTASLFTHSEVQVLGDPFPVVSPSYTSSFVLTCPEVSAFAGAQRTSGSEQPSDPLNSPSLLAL
# HIV Env fusion = inhibitors of HIV Env-mediated cell fusion; AID 651610; inhibition, % at 12.3 µM; 360,000 tested, 1.1% active; HeLa-JRFL Env/CEM21 cell fusion, luciferase;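 active = mean replicate inhibition score of at least 50 and every replicate individually at or above 50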;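 also: 0% = plate neutral controls and 100% = maraviroc near 300 nM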
# CDK5 inh = CDK5/p35 (human) kinase inhibition | Q00535+Q15078 | Recombinant CDK5/p35, ADP-Glo luminescence, 60 min | inhibition, % at 10 µM | 330,000 tested, 0.01% active;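 active = highest replicate inhibition of at least 50% and at least 75% of replicates reaching 50%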;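 also: plate controls were DMSO neutral control for no effect and GW8510 at 10 µM for full effect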
# INS-1E GSIS act = GLuc luminescence reporter in INS-1E cells, primary screen for activators of glucose-dependent secretion of insulin; activation, % at 16.6 µM; AID 743287; INS-1E GLuc reporter insulin secretion, 2-3 h; 370,000 tested, 0.61% active;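 active = lowest replicate activation of at least 40%, so every replicate reaches that level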;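 also: 0% = median of neutral control wells and 100% = median of IBMX positive control wells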
# The depositor's hits bear a star; ? = inconclusive; . = no result given; [ ] = another dose, or the depositor's remark.
SMILES,Cneo AK release,PAX8 inh HTS,dFosB act,HIV Env fusion,CDK5 inh,INS-1E GSIS act
CC1CCN(c2ccc(NC(=O)c3ccc([N+](=O)[O-])o3)cc2)CC1,2,36,-11,.,-5,-33
CCCCN1C(=N)N([C@@H](CN2CCC[C@H]2CN2C(N)=NC[C@@H]2Cc2ccccc2)C(C)C)C[C@H]1Cc1ccccc1,-2,63*,14,-13,4,-3
O=C(CN1C(=O)C2CC=CCC2C1=O)Nc1nnc(SCc2ccc(Cl)cc2)s1 (configuration not stated),0,18,-9,-70,-1,.
COc1ccc(NC(=O)N(C)C[C@@H]2Oc3c(NS(=O)(=O)c4cccs4)cccc3C(=O)N([C@H](C)CO)C[C@H]2C)cc1,-2,.,.,.,.,10
C[C@@H]1CN([C@@H](C)CO)C(=O)c2cc(NC(=O)Nc3ccc(C(F)(F)F)cc3)ccc2O[C@@H]1CN(C)C(=O)Nc1ccc2c(c1)OCO2,1,.,.,.,.,-5
C[C@@H]1CCCCO[C@H](CN(C)Cc2ccc(C(F)(F)F)cc2)[C@@H](C)CN([C@H](C)CO)C(=O)c2cc(NC(=O)Nc3ccc(C(F)(F)F)cc3)ccc2O1,5,-9,.,12[16.7 µM],.,-3
CC(C)NC(=O)N(C)C[C@H]1Oc2c(NS(=O)(=O)c3ccc(Cl)cc3)cccc2C(=O)N([C@@H](C)CO)C[C@@H]1C,105*,-16,.,20[16.7 µM],.,-2
CC(C)c1c(C(=O)N/N=C/c2cccc3ccccc23)nnn1-c1nonc1N,-4,25,?,12,-1,75*
Cc1ccccc1-c1cnc2c(c1)C(=O)N([C@H](C)CO)C[C@@H](C)[C@@H](CN(C)C(=O)CC1CC1)O2,64,-3,.,-2[16.7 µM],.,17
C[C@H]1Cn2cnc(C(=O)N3CCN(c4ccccc4)CC3)c2C(=O)N1,.,-1,.,88*,.,-42
C[C@H]1CN([C@@H](C)CO)C(=O)Cc2cc(NS(=O)(=O)c3cn(C)cn3)ccc2O[C@H]1CN(C)C(=O)Nc1ccc2c(c1)OCO2,2,-24,.,-10[16.7 µM],.,-3
O=S(=O)(c1ccc(Cl)nc1)N1CCc2ccccc21,-4,13,5,-49,0,54*
C[C@H](CO)N1C[C@H](C)[C@H](CN(C)C(=O)Nc2ccc(C(F)(F)F)cc2)OCCCC[C@H](C)Oc2ccc(NS(=O)(=O)c3cccs3)cc2C1=O,1,66*,.,17[16.7 µM],.,7
COc1ccc2c3c([nH]c2c1)[C@H](CO)N(C(C)=O)CC31CN(S(=O)(=O)c2ccccc2)C1,.,.,.,.,.,8
Nc1nc(Nc2ccccc2)nc(NC2CCCCC2)c1[N+](=O)[O-],4,12,73*,12,7,13
CCOc1ccc(N(CC(=O)NCCCOC)S(C)(=O)=O)cc1,-1,.,5,.,0,.
O=C(C[C@@H]1CC[C@H](NC(=O)c2cccc(F)c2)[C@H](CO)O1)NCc1ccc(Oc2ccccc2)cc1,-3,28,.,62*[16.7 µM],.,-20
COC(=O)C[C@@H]1C[C@H]2c3cc(NC(=O)CN(C)C)ccc3O[C@H]2[C@@H](CO)O1,-4,-43,.,9[16.7 µM],.,8
C[C@@H]1CN([C@@H](C)CO)C(=O)c2cc(NS(=O)(=O)c3ccccc3)ccc2O[C@H]1CN(C)C(=O)NC1CCCCC1,112*,17,.,.,.,26
O=C(Cc1ccccn1)N1CC(=O)N2[C@H](C1)[C@H](c1ccc(C#CC3CCCCC3)cc1)[C@@H]2CO,.,29,.,.,.,-11
Cc1ccc(S(=O)(=O)NCc2csc(-c3cccs3)n2)cc1,.,-26,-11,-10,0,48*
C[C@H](CO)N1C[C@H](C)[C@H](CN(C)C)OCCCC[C@H](C)Oc2ccc(NS(=O)(=O)c3ccc(Cl)cc3)cc2C1=O,-2,2,.,-37[16.7 µM],.,6
O=C(Nc1nonc1NC(=O)c1cccs1)c1cccs1,.,-11,-3,5,3,133*
CCOc1cccc(C=NNC(=O)C(=O)Nc2cccc(C(F)(F)F)c2)c1O,.,70*,.,0,.,1
O=C(C[C@@H]1C=C[C@H](NC(=O)Nc2ccc(C(F)(F)F)cc2)[C@H](CO)O1)NCCN1CCCC1,1,75*,.,-13[16.7 µM],.,4
SMILES,Cneo AK release,PAX8 inh HTS,dFosB act,HIV Env fusion,CDK5 inh,INS-1E GSIS act
CCOc1ccc(CCN2C(=S)N([C@@H](Cc3ccccc3)CN3CCC[C@@H]3CN3C(=S)NC[C@@H]3Cc3ccc(O)cc3)C[C@@H]2CC(C)C)cc1,-1,41,.,64*,.,0
Cc1ccc(S(=O)(=O)Nc2cccc3c2O[C@@H](CN(C)CC2CCCCC2)[C@@H](C)CN([C@@H](C)CO)C3=O)cc1,-2,10,.,.,.,-6
C[C@H](CO)N1C[C@H](C)[C@H](CN(C)CC2CCCCC2)Oc2ccc(NS(=O)(=O)c3ccc(Cl)cc3)cc2CC1=O,-4,106*,.,12[16.7 µM],.,-1
O=C(O)c1ccc(Nc2c3ccccc3nc3ccccc23)cc1,-5,-10,2,0,0,7
COc1ccc(CCn2c(C)cc3c(c2=O)C(c2ccc4c(c2)OCO4)C(C#N)=C(N)O3)cc1OC (configuration not stated),0,.,51*,.,0,.
CNc1nc(N)c([N+](=O)[O-])c(NCc2ccccc2)n1,-1,-7,2,-53,1,8
CCc1ccc(NC(=O)c2cnn3ccccc23)cc1,-12,82*,-1,27,5,.
CC(=O)N1N=C(c2ccc(C(C)(C)C)cc2)OC1(C)C,.,70*,-6,.,1,.
C[C@@H]1CCCCO[C@H](CN(C)Cc2ccc(C(F)(F)F)cc2)[C@H](C)CN([C@H](C)CO)C(=O)c2cc(NC(=O)Nc3ccccc3)ccc2O1,3,64*,.,?,.,-23
C[C@@H]1CN([C@H](C)CO)C(=O)c2cc(NC(=O)Nc3ccc(F)cc3)ccc2O[C@@H](C)CCCCO[C@H]1CN(C)Cc1ccc(C(F)(F)F)cc1,1,107*,.,68*[16.7 µM],.,36
Cc1ccsc1C(C(=O)NC(C)(C)C)N(Cc1ccco1)C(=O)c1csnn1 (configuration not stated),1,-9,-7,27,0,17
O=C(Cc1ccncc1)NCC[C@H]1CC[C@@H](NC(=O)Nc2cccc(F)c2)[C@@H](CO)O1,53,46,.,-9[16.7 µM],.,-5
CCCN1C=CC(=C2C(=O)c3ccccc3C2=O)C=C1,-5,.,2,107*,8,.
OCCN1CCN(c2ncnc3c2sc2nc(N4CCOCC4)c4c(c23)CCC4)CC1,-2,.,20*,.,-13,-13
Cc1noc(C)c1NC(=O)Nc1ccc2c(c1)C(=O)N([C@H](C)CO)C[C@H](C)[C@H](CN(C)C(=O)Nc1ccc3c(c1)OCO3)OCCCC[C@H](C)O2,1,.,.,15[16.7 µM],.,-6
O=C(NC1CCCC1)[C@H]1[C@H](CO)[C@H]2Cn3c(ccc(-c4ccccc4)c3=O)[C@@H]1N2CCc1ccccc1,-2,15,.,5[16.7 µM],.,-21
COc1ccc(C)cc1NC(=O)Nc1cnccn1,.,-5,4,-13,-1,8
